Data from publication PMC5756068 (Nature chemical biology, 2016).

Key:
[1] = test system: RWP1 cells; assay: Cell viability with synthetic lipidated peptides, RWP1; assay type: cell-based, human; conditions: duplicate
[2] = test system: HEK293T cells; assay: Downstream effects of peptide expression, Western blot, HEK293T; assay type: cell-based, human
[3] = test system: RWP1 cells; assay: Downstream effects of peptide expression, Western blot, RWP1; assay type: cell-based, human
[4] = test system: Mia Paca-2 cells; assay: Downstream effects of peptide expression, Western blot, Mia Paca-2; assay type: cell-based
[5] = test system: Panc 02.03 cells; assay: Downstream effects of peptide expression, Western blot, Panc 02.03; assay type: cell-based
[6] = test system: SFN; assay: shRNA-induced cell viability rescue, SFN knockdown; assay type: cell-based; conditions: shRNA cells transfected with peptide; triplicate
[7] = Downstream effect of peptide, gels of Fig. 4 and Supplementary Fig. 7; assay type: cell-based; conditions: triplicate; cell line not stated
[8] = test system: cell cycle; assay: FACS analysis of cell cycle; assay type: cell-based; conditions: triplicate
[9] = test system: AKT (S473) phosphorylation in RWP1 cells; assay: Serum-induced AKT; assay type: cell-based, human; conditions: RWP1 starved 24 hours, 10% FBS for 20 minutes; Western blot
Summary of the method: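 Peptide expressed or not in RWP1 cells, which were starved 24 h and then given 10% FBS for 20 min. Lysate proteins run on 10% Bis-Tris SDS-PAGE and transferred to PVDF. Blots probed with anti-AKT (1:1000) or anti-phospho-AKT S473 (1:1000), then HRP secondary (1:2500), with ECL detection. Paired with HEK293T cells treated the same way.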

[10] = test system: GCHFR; assay: shRNA-induced cell viability rescue, GCHFR knockdown; assay type: cell-based; conditions: shRNA cells transfected with peptide; triplicate
[11] = test system: MDM2; assay: FRET microscopy, peptide-GFP and MDM2-mCherry; assay type: binding; conditions: HEK293T cells, confocal FRET microscopy, 48 h after transfection
Summary of the method: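 HEK293T cells were seeded at 5 × 10^4 per well on poly-L-lysine-coated glass coverslips and kept at 37°C in 5% CO2. They were co-transfected with GFP-fused peptide and mCherry-fused target, then fixed with 4% paraformaldehyde 48 h later, washed in PBS and imaged by confocal FRET microscopy at room temperature. Laser power and PMT gain were held constant. […] excitation was used with FRET detection at […]. Net FRET was obtained by subtracting GFP bleed-through and mCherry direct emission. Controls expressed GFP and/or mCherry alone.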

[12] = test system: MDM2; assay: shRNA-induced cell viability rescue, MDM2 knockdown; assay type: cell-based; conditions: shRNA cells transfected with peptide; triplicate

With Pal-RTLSQLYCSYGPLT-OH [MUS81-1] the “effect on cell viability (in words)” value [1] was “strong dosage dependent effects on cell viability”.

In the case of PSSLAYSLKKH, the p21 level [2] is reported as “did not affect the level of p53 and p21”, the p53 level [2] is reported as “did not affect the level of p53 and p21” and the p21 level [3] is reported as “accumulation of p53 and p21”. The p53 level [3] was “accumulation of p53 and p21”, the p21 level [4] was “accumulation of p53 and p21” and the p53 level [4] was “accumulation of p53 and p21”. For the same substance, the p21 level [5] was “accumulation of p53 and p21” and the p53 level [5] was “accumulation of p53 and p21”.

With Pal-PSSLAYSLKKH-OH [INCENP-1] the “effect on cell viability (in words)” value [1] was “strong dosage dependent effects on cell viability”.

For TEGPDSD, the “rescue of peptide phenotype by knockdown of SFN” value [6] was “showed rescue of the peptide phenotype”, the cdc2 level [7] was “decrease in cyclin B1 and cdc2 levels” and the “cyclin A level” value [7] was “increase in cyclin A”. The “cyclin B1 level” value [7] was “decrease in cyclin B1 and cdc2 levels”, the “effect on cell cycle” value ([8]; FACS, DAPI, 24, 72 and 120 hours, cell line not stated) was “cell cycle arrest in G2” and the “percentage of GFP positive cells vs GFP alone” value ([8]; different time points) was “similar”. For the same substance, the cdc2 expression [3] was “reduced expression of both cyclin B1 and cdc2”, the “cyclin A2 expression” value [3] was “increase of cyclin A2 expression” and the “cyclin B1 expression” value [3] was “reduced expression of both cyclin B1 and cdc2”. For the same substance, the cdc2 expression [4] was “reduced expression of both cyclin B1 and cdc2”, the “cyclin A2 expression” value [4] was “increase of cyclin A2 expression” and the “cyclin B1 expression” value [4] was “reduced expression of both cyclin B1 and cdc2”. For the same substance, the “cyclin A2 expression” value [5] was “increase of cyclin A2 expression”.

With KFFCTIL the “serum-induced AKT phosphorylation” value [9] was “inhibited the increase in AKT phosphorylation”, the “phospho-AKT (S473) level” value [2] was “did not affect the level of phospho-AKT” and the p21 level [3] was “increased the expression of p21”. For the same substance, the “phospho-AKT (S473) level” value [3] was “decrease of the level of phospho-AKT (S473)”, the p21 level [5] was “increased the expression of p21” and the “phospho-AKT (S473) level” value [5] was “decrease of the level of phospho-AKT (S473)”.

With VWCLHKE the “rescue of peptide phenotype by knockdown of GCHFR” value [10] was “showed rescue of the peptide phenotype”.

In the case of Pal-NPFREKKFFCTIL-NH2 [GNG4-1], the “effect on cell viability (in words)” value [1] is reported as “strong dosage dependent effects on cell viability”.

With RTLSQLYCSYGPLT the p21 level [3] was “increases the expression of p53 and p21”, the p53 level [3] was “increases the expression of p53 and p21” and the p21 level [5] was “increases the expression of p53 and p21”. The p53 level [5] was “increases the expression of p53 and p21”.

In the case of ETFSDLW, the P53 level [7] is reported as “increasing P53 levels”, the “FRET signal with MDM2” value [11] is reported as “Positive FRET signals” and the “rescue of peptide phenotype by knockdown of MDM2” value [12] is reported as “showed rescue of the peptide phenotype”. For the same substance, the p21 level [3] was “increase in p21 levels”, the p53 level [3] was “decrease in degradation of p53” and the p21 level [4] was “increase in p21 levels”. The p53 level [4] was “decrease in degradation of p53”, the p21 level [5] was “increase in p21 levels” and the p53 level [5] was “decrease in degradation of p53”.
